# This sample holds only a part of the variants without activity.
# B1: tRNA (parent)
# chain: GUUCCGUUGGCGUAAUGGUAACGCGUCUCCCUCCUAAGGAGAAGACUGCGGGUUCGAGUCCCGUACGGAACG
# Variants of: B1
# Assay: yeast fitness relative to wild type (ratio to wild type); higher = fitter; tRNA-Arg(CCU), competitive growth, 37 C, YPD
# Method in brief: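 Changes in genotype frequencies gave Darwinian fitness relative to wild type. Frequencies were read by 100-nucleotide paired-end sequencing of gene amplicons before and after pooled Saccharomyces cerevisiae strains, carrying tRNA-Arg(CCU) gene variants at the native locus, were competed in YPD at 37°C for 24 hours in six replicates. A genotype was kept only with ≥ 100 starting reads, and estimates < 0.5 were set to 0.5.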
row,Variant,yeast fitness
1,G12C C30U C34U A42G A57C,≤ 0.5
2,U13A C61A A65G,0.544
3,G12C C22U U32C,0.692
4,U13A U47A C60A A69C,0.525
5,U13A C27G A42U,0.671
6,U13A G41A G68C,0.504
7,U13A A69U,0.984
8,U13A C31U A40U,1.04
9,U13A C62G A69G,0.571
10,U13A A45G G58C A69U A70U,0.603
11,U13A C30U C55G G58C,0.56
12,U13A C27A A36C A42U U64G,≤ 0.5
13,U13A C22G U59G A65U,≤ 0.5
14,U13A C49U U54C C62U G68C,≤ 0.5
15,U13A A14C C22A G48C A69U,≤ 0.5
16,G12C G48A C66U,0.784
17,U13A U16A U54A A65G,≤ 0.5
18,U13A A40G U47G G63C,0.535
19,G12C U59C A69C,0.665
20,U13C A14C A45U C66U,≤ 0.5
21,U13A C29G A43G G67A,≤ 0.5
22,G12C U26C A37G,≤ 0.5
23,G12C C22U A43C,0.615
24,G12C C33U U47C G48A G58A,≤ 0.5

row,Variant,yeast fitness
1,U13A G38C G58C,0.798
2,G12C G39A A57U,≤ 0.5
3,U13A A20G G41A G51C G67C,≤ 0.5
4,G12C U28C C30U C66A,≤ 0.5
5,G12C C30A A42G,0.562
6,U13A C30U,0.802
7,U13A C30G,0.584
8,U13A C22G U32C A42C G48C C55G G63A G68C,≤ 0.5
9,U13A A20C A40U,≤ 0.5
10,U13A U28A G63A G67A,≤ 0.5
11,G12C A69C,0.806
12,G12C G67C,0.825
13,G12C G67A,0.771
14,U13A C31A G44A A57G,≤ 0.5
15,U13A A40C U53A,0.53
16,U13A C34G G50A C60G C61U,≤ 0.5
17,G12C C22U A43C G68C,0.556
18,G12C C34A G44A C46U G68A,≤ 0.5
19,G12C C34U C49U A57G,≤ 0.5
20,G12C U16C U28A C60U,≤ 0.5
21,G12C C22U U28A,0.52
22,U13A G41A,0.714
23,G12C C27G G58A,≤ 0.5
24,G12C C34U G44A G51C,≤ 0.5

row,Variant,yeast fitness
1,G12C C22U C31A C60G,≤ 0.5
2,U13A G41A G67A,0.546
3,G12C G25C A69U,≤ 0.5
4,G12C C29A,0.684
5,G12C C29U,0.85
6,U13A G68U,0.824
7,U13A A36G,1.02
8,U13A A43U G50A U54G G68C,≤ 0.5
9,G12C C62G,0.739
10,U13A A15G C27U A57G,≤ 0.5
11,U13A A20G A21U A40U,≤ 0.5
12,G12C U32G C33G G48C,≤ 0.5
13,G12C C31G A65C,≤ 0.5
14,U13A U28C C55U,0.741
15,G12C C33G G44C A69C,≤ 0.5
16,G12C A43U,0.892
17,U13A C30A C31U A43C,0.942
18,U13A U16A C24G C33G,≤ 0.5
19,U13A G23C C49A U64G,≤ 0.5
20,U13A G23C C27G U53C C61A G68A,0.584
21,U13A U28A U47G,0.528
22,G12C A69C A70U,0.688
23,U13A G48C C55G C66A,0.584
24,U13A A42U A57C C61U A65U,≤ 0.5

row,Variant,yeast fitness
1,U13A A20G,0.888
2,U13A A20C,0.715
3,G12C C61U C66U A70C,≤ 0.5
4,G12C C27U G58C A69C,0.657
5,G12C C31G C33G G48A,0.642
6,G12C G41C C60G,≤ 0.5
7,G12C C31G C49G C55G A69U,0.527
8,G12C C33A A42G,0.733
9,U13A C22A C29A G41C G50C,≤ 0.5
10,G12C C22U U54C C61U G68A,≤ 0.5
11,U13A G63A,0.853
12,U13A A42U C66U,0.704
13,G12C C55G C66U,≤ 0.5
14,G12C U16C A42C C49U,0.594
15,G12C G18C,0.55
16,G12C G23C G50A C55A,≤ 0.5
17,U13A A40C,0.789
18,U13A A40G,0.733
19,G12C C49U U53C C60G,≤ 0.5
20,U13A C49U,1.02
21,U13A C49A,0.654
22,U13A G50C,0.653
23,U13A C24A C30A,0.605
24,U13A C34G A45C A57C,≤ 0.5

row,Variant,yeast fitness
1,U13A A15G C22G C24U G44A U53G,≤ 0.5
2,U13A C24A A45C,≤ 0.5
3,U13A C24U U35A A43C G50C,≤ 0.5
4,U13A G67C,0.945
5,G12C G41C C46U,0.596
6,U13A G23C C27G C61A C62U,≤ 0.5
7,U13A C61G G68C,≤ 0.5
8,U13A U32A A37U,≤ 0.5
9,U13A U26G C27A G39C A42G G51C,≤ 0.5
10,G12C C27U A69U,0.599
11,G12C U47A U54C,0.519
12,G12C C30U A43G,0.515
13,G12C U13C A40U G58C,≤ 0.5
14,U13A C22G C24A C46G C55U C61A,≤ 0.5
15,U13A A42G,0.851
16,U13A A42C,1.05
17,G12C C27G C30G,≤ 0.5
18,G12C C24G C60A,≤ 0.5
19,U13A U32C G67A A70G,0.547
20,G12C U13C U16A C29G G44C C49G A57C,≤ 0.5
21,G12C C24G,0.622
22,U13A U19A C24G C27U C33G G52C,≤ 0.5
23,G12C C31U G50A,0.677
24,G12C C24G G51C C62A U64G,0.59

row,Variant,yeast fitness
1,G12C C62U A69U,0.651
2,G12C U13A A20C A21G U26G,≤ 0.5
3,U13A C22G C24A C46G C55U,0.551
4,G12C C24G C27U A43U G67A,≤ 0.5
5,U13A A15G C22G U28A,0.619
6,G12C U28C U35A G38A C46G C62U,≤ 0.5
7,G12C U32C A37C A45G A57C,≤ 0.5
8,G12C C46A,0.928
9,G12C C46U,0.815
10,G12U C60G,≤ 0.5
11,U13A G50C A70U,≤ 0.5
12,G12U U54C,0.59
13,U13A C27G C34G G48C,≤ 0.5
14,G12C U47A G52C,≤ 0.5
15,U13A C55A,0.648
16,G12U C30G,≤ 0.5
17,U13A C30U A45C,0.611
18,U13A U16A A43C,0.564
19,U13A G25C,1.04
20,G12C C31U G68C,0.505
21,U13A C31U C49U C66A G67A,≤ 0.5
22,U13A U53A,0.59
23,U13A A40G A42G A57C C66U,0.522
24,U13A C27U A37C C61U,≤ 0.5

row,Variant,yeast fitness
1,U13A A14U C27G C46G,0.553
2,G12C A45C,0.75
3,G12C U32G C49G C55A,≤ 0.5
4,G12C C31U A57U,0.603
5,U13A U28A C31U G39A A57G,≤ 0.5
6,U13A A37U U53G,0.536
7,U13A C31U C46A,0.665
8,U13A C30U G39C C55G,0.545
9,U13A G18A A69U,0.618
10,G12C G25U G44C,≤ 0.5
11,G12C C34A G58C A65C A69C,≤ 0.5
12,U13A C27G U59C,≤ 0.5
13,G12C A40U G48C G63A,≤ 0.5
14,G12C C24U G67C,0.536
15,U13A A36G A43U G51A,≤ 0.5
16,G12C C33G G44C U54A,≤ 0.5
17,G12C U32G A40U A57U A65U,0.568
18,G12C U13A U16G C24G A69U,≤ 0.5
19,G12C C30U C66A,≤ 0.5
20,G12C U19A,0.742
21,U13A G58A,1.06
22,U13A C27U C31U,0.673
23,G12C G48C A70U,0.539

# — the RNAGym collection of RNA variant scans (doi:10.1126/science.aae0568)
